Assay results as given in the EternaBench riboswitch data.

System: MS2 coat protein
Assay: apparent Kd, MS2 coat protein; higher = weaker binding; RNA-MaP array
Outline: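 Incubations were done at room temperature with fluorescently labeled MS2 coat protein at 1.5 nM to 3 μM and designed RNAs transcribed on an Illumina sequencing chip from sequenced DNA templates, with or without input ligand. Apparent Kd is the median of binding curves fitted for each cluster. Designs with fewer than 10 measured clusters were excluded.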

[1] = designed as: OFF switch for theophylline, no ligand
[2] = ligand present: theophylline, designed as: OFF switch for theophylline
[3] = designed as: OFF switch for flavin mononucleotide, no ligand
[4] = ligand present: flavin mononucleotide, designed as: OFF switch for flavin mononucleotide
[5] = designed as: ON switch for theophylline, no ligand
[6] = ligand present: theophylline, designed as: ON switch for theophylline
[7] = designed as: ON switch for flavin mononucleotide, no ligand
[8] = ligand present: flavin mononucleotide, designed as: ON switch for flavin mononucleotide
[9] = designed as: OFF switch for tryptophan, no ligand
[10] = ligand present: tryptophan, designed as: OFF switch for tryptophan

| Sequence | apparent Kd [3] [nM] | apparent Kd [4] [nM] | further results |
| --- | --- | --- | --- |
| AUGCACGGGCUAAUCUGCGAUUGGCACGAUACCAGAGAUCAAGACCUCCCUUGGCAGCGUGUCACAUGAGGAUCACCCAUGUGGA | – | – | apparent Kd [1]: 131 nM; apparent Kd [2]: 94.8 nM |
| UUAUUCCCGGAGGAUAUCGACGUAUUUGGCGCCCGAGAAGGCCGGACAUGAGGAUCACCCAUGUCCCGUGCUCU | 5.66 | 5.82 | – |
| AGCUUAAUUAUAGGAUAUGAGAGGACAUGAGGAUCACCCAUGUAGAUGUUUGCCACAUAGCCAGUUCAGAAGGAUAGAGCACCA | 24.9 | 19.4 | – |
| GAAGAUCCGUAAGAUACCAGUGCAGAUCGGCACAUGAGGAUCACCCAUGUAAAGCAAGAACACCCUUGGCAGCUUUCGUAACAAC | – | – | apparent Kd [5]: 158 nM; apparent Kd [6]: 10.3 nM |
| AUUGACUCAGAGAAGGGACUCAACAUGAGGAUCACCCAUGUUCUUUCGAAUAAAGGCUCUUAGGGUCAGGAUAUCUGUACGUAA | – | – | apparent Kd [7]: 9.6 nM; apparent Kd [8]: 9.99 nM |
| ACUGCUGUAGGAUAUCAACGAAAUAACAUGAGGAUCACCCAUGUGGCAGUGAUCAGCAGUUGAGAAGGACAUGGCC | 10.9 | 11.3 | – |
| AGGACAUGAGGAUCACCCAUGUGAUGACAUUUCCUAGAACCGAAGGAUAUGCAAACGGAACCCGCGCAGAAGGUCGCUAACCUU | 57.5 | 42.5 | – |
| GUGACUAAAUGCAAGGAUAUCCGCGGCGGUACAUGAGGAUCACCCAUGUCAAGAGUCCACUGGCAGGAGAAGGUGCCCUGCGUCAU | – | – | apparent Kd [7]: 7.57 nM; apparent Kd [8]: 6.07 nM |
| UGUCGUAAAGGAUAUACAUGAGGAUCACCCAUGUCGGCCGUUAGGCCGUAAGGUGUGCGUAGAAGGUUACAUUG | 191 | 149 | – |
| ACUGCUUUAGCGGCCGCCACUACAUGGACACUUACACUUUCUUGUUACAUGAGGAUCACCCAUGUUAGGACCGGGCUUGUACGGA | – | – | apparent Kd [9]: 62.1 nM; apparent Kd [10]: 78.2 nM |
| GUAACGUGCAAAGGAUAUAUACAUGAGGAUCACCCAUGUCGGAAUGAGAUCAAGGUCGCUCGCCUAUAGAAGGUUGGCGCUACU | 86.7 | 43.9 | – |
| GUCUCUAGGACAGGAUAUCUCCUCAGGGAUGCGAGAGAAGGGUCUAUUGACAUGAGGAUCACCCAUGUGGAUCAUGUCUAUGAU | 378 | 352 | – |
| GGGACCACUCUUGGGCCGCUGACAUGAGGAUCACCCAUGUAUAGAAGGAGGGUGGCUAAUCACACCUAGGAUAUAUACAAGACU | 12 | 11 | – |
| GGCUUCCCAAGAGGAUAUGCGGUAAUUAUCUACAUGAGGAUCACCCAUGUUUUUAACUCAAGUCCGCAGAAGGCUUAAGGAUAU | – | – | apparent Kd [7]: 5.13 nM; apparent Kd [8]: 5 nM |
| ACCCUGUGAGGAUAUAUGCGGUUUGAACCAGAUCAGAAAUAAUAGAAGGCACAUGAGGAUCACCCAUGUUUCUC | 27.9 | 22.8 | – |
| UACGGUGCAGGAUAUCGAAUUUCAAACAUGAGGAUCACCCAUGUCUAAUAUGGCGACUAACGAGAAGGGCAGGAAG | 16.2 | 16 | – |
| GUUCAACGGUGAGGAUAUUGCAGUACGUACGCACAAGAAGGCACUCCAUAGCACAGGGUGCACAUGAGGAUCACCCAUGUGGUC | 494 | 224 | – |
| CCUCACUUGAAGAAGGACAGCUUCGGUCACAUCGGAACAUGAGGAUCACCCAUGUGACGCGUGGUGUAGGAUAUUCGUAAGGCA | 57.6 | 147 | – |
| CCUCGUGGACAGGAUAUACACUCGUAUGAUCAUGUAGAAGGGUCCACAUGAGGAUCACCCAUGUUGACAGCCGU | 60.5 | 81.4 | – |
| CGGCGACAUGAGGAUCACCCAUGUUAGGAUAUUCAGUUAACUGUGUUUGAUCGUUUGAGAAGAAGGAACGUGAG | 10.7 | 10.2 | – |
| AAGUUACACAAGAAGGAGGGCGACUUUUUCACAUGAGGAUCACCCAUGUAUCCUCUUGGAGGAACCUAGGAUAUUGCUAAGCGU | 175 | 170 | – |

| Sequence | apparent Kd [3] [nM] | apparent Kd [4] [nM] | further results |
| --- | --- | --- | --- |
| GUUUACAUGAGGAUCACCCAUGUCGCCGGCCGAGGACCGGUACGGCCGCCACUCGUCCUAAUGGCACUUGACUUCCCUAUUAAGU | – | – | apparent Kd (designed as: ON switch for tryptophan, no ligand): 20.3 nM; apparent Kd (ligand present: tryptophan, designed as: ON switch for tryptophan): 24.3 nM |
| UCCCGACAUGAGGAUCACCCAUGUGGACAGUACACAGGAUAUUAACUCAUUACAAUAGAAUAAGAAGGGUGGUACC | – | – | apparent Kd [7]: 69.1 nM; apparent Kd [8]: 47.1 nM |
| AACAAACAUGAGGAUCACCCAUGUGAGGAUAUCAAGUCCAUACCCUAAGAGGGAGUUUUGAGAAGGCACGUGUA | 11.2 | 15.1 | – |
| GGAUUCAGAGGAUAUACAUGAGGAUCACCCAUGUCAUUCAGCCAAGAUAUGUGUUUCAGUAGAAGGCUGAUCGG | 22.3 | 18 | – |
| AGGACGUCAGGAUAUUCUAUGUGGCUCUAAUGGCCGACCAUGAAGAAGGGACAUGAGGAUCACCCAUGUGAGCU | 25.7 | 50.1 | – |
| CAAUACGAUGUCAGGAUAUUAUUUCAAGUAGACGGUAAGAAGGGACAUGAGGAUCACCCAUGUACGGAAUACGC | 6.35 | 6.32 | – |
| CCGCGCGUAGGAUAUACUAGUGUAUCAGUCGGUAUUGGAAAACAUGAGGAUCACCCAUGUAGAAGGACGCUAAU | 8.4 | 10.5 | – |
| GUCUCUCGCUUAGGAUAUCAGCACGAUUAUCCCUGAGAAGGAAGUGACAGACAUGAGGAUCACCCAUGUAUCCAAGGUUCGAAG | 15.6 | 15 | – |
| UGCUUUUACGGAGGAUAUCUUUGGUCGUUAUGAAGAGAAGGCCGUCCUAACAUGAGGAUCACCCAUGUAUCUCAUUACAGUCUC | – | – | apparent Kd [7]: 22.9 nM; apparent Kd [8]: 16.3 nM |
| GCGCCUCCCAAGGAUAUAACGCGUCUCUAAGGAUUAGAAGGUGGGACAUGAGGAUCACCCAUGUGACUCCUUUA | 7.31 | 7.37 | – |
| GCCCUGCGCCCGGGACCGGCAAGAUCCAUGCGAGGACCGGUACGGCCGCCACUCGCAGACGUACAUGAGGAUCACCCAUGUCCUC | – | – | apparent Kd [9]: 565 nM; apparent Kd [10]: 663 nM |
| CUUAUACAUGAGGAUCACCCAUGUGGUGAUACCAGCCACGAUCAAGGCCCUUGGCAGCACAAAGGGAAUAAUAUGAUUACAAAAC | – | – | apparent Kd [5]: 227 nM; apparent Kd [6]: 212 nM |
| CCAUUGUCAGGAUAUUGUGGUUUAGCGUCGAAAGGGCUUAGCAAGAAGGGACAUGAGGAUCACCCAUGUGUAGU | 33.8 | 146 | – |
| CAACUGCUUGAGCUUACUUAUUGGACUUCCCGAGGACCGGUACGGCCGCCACUCGCAGGGACACAUGAGGAUCACCCAUGUAAAG | – | – | apparent Kd [9]: 15.7 nM; apparent Kd [10]: 16.2 nM |
| CUCUUAGAAGGAUAUUAAUAAUGUUACAUGAGGAUCACCCAUGUCUCAAUAUGUGACCGUUAAGAAGGUCUAUCGC | 9.2 | 8.16 | – |
| UAAAGCUGAAAGAAGGCUCCAUCGCUAGUACUGAGAGGAUAUUUCGUUGUUGACAUGAGGAUCACCCAUGUGGUUCGCCGGGCC | – | – | apparent Kd [7]: 49.4 nM; apparent Kd [8]: 26.8 nM |
| GUCACACAGUAGGAUACCAGCGUGGCUUAUCCCUGAUCGUACAUGAGGAUCACCCAUGUCCGCCCUUGGCAGCCUCCUGCUCGGA | – | – | apparent Kd [1]: 12.7 nM; apparent Kd [2]: 34.5 nM |
| AGAGCACAUGAGGAUCACCCAUGUUAGGAUAUAAGUCUGGAUCUACCUGAGCCCGAUCUUAGAAGGAACGGUGU | 11 | 11.6 | – |
| ACAGCAAACGUAGGAUAUGGGAGAACAUGAGGAUCACCCAUGUGGAAGUACGAGUUCGCUACAUACCAGAAGGACGAAAUCUAC | – | – | apparent Kd [7]: 156 nM; apparent Kd [8]: 35.8 nM |
| GCAUAAGAUCAGAAGGGUAAUUUGUAACAACAUACAGGAUAUGAGGAAACAUGAGGAUCACCCAUGUGAAGCGAAAACAGAAAU | – | – | apparent Kd [7]: 15.5 nM; apparent Kd [8]: 11.4 nM |
| AGUGAGGUUCUAGGAUAUCUCCCUCGAGUGCAGCUACAUGAGGAUCACCCAUGUCAUGGGUGUCGAGAGAAGGAGAAGGGCUUA | 74.5 | 104 | – |
